Test results as given in the M2OR odorant receptor database.

Columns and labels:
Details in all cases: stereoisomer not certain
OR4A15 (Homo sapiens) = OR4A15 (Homo sapiens) (UniProt Q8NGL6)
Outline: (§1)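 Each entry records the cell line, G-protein, co-transfected protein and tags used. Methods varied with the source, often transient luciferase assays in mammalian cell lines. A receptor–molecule pair is called responsive (active) if the original authors judged its signal statistically different from baseline and non-responsive (inactive) otherwise.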

OR4A16 (Homo sapiens) = OR4A16 (Homo sapiens) (UniProt Q8NH70)
Sequence of OR4A16 (Homo sapiens) (Q8NH70 whole entry): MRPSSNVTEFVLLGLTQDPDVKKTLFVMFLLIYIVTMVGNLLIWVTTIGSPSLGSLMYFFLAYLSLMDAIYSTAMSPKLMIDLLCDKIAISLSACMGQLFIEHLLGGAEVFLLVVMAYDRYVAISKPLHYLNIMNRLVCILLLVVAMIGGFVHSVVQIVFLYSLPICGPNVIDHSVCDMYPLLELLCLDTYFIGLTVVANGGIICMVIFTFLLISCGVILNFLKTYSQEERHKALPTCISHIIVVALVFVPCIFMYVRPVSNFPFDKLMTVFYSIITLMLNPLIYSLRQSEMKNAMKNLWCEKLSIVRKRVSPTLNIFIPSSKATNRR
Outline: as §1

OR4A47 (Homo sapiens) = OR4A47 (Homo sapiens) (UniProt Q6IF82)
Sequence of OR4A47 (Homo sapiens) (Q6IF82 whole entry): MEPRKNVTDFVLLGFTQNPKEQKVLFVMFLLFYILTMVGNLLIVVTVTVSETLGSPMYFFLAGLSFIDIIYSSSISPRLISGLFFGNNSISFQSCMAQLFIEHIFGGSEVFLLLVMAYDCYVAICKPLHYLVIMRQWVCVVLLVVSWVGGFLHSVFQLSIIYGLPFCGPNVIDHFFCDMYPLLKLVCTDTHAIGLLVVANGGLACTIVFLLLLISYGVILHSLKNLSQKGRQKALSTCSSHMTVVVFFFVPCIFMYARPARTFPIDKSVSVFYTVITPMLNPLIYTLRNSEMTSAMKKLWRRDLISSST
Outline: as §1

OR4A5 (Homo sapiens) = OR4A5 (Homo sapiens) (UniProt Q8NH83)
Sequence of OR4A5 (Homo sapiens) (Q8NH83 whole entry): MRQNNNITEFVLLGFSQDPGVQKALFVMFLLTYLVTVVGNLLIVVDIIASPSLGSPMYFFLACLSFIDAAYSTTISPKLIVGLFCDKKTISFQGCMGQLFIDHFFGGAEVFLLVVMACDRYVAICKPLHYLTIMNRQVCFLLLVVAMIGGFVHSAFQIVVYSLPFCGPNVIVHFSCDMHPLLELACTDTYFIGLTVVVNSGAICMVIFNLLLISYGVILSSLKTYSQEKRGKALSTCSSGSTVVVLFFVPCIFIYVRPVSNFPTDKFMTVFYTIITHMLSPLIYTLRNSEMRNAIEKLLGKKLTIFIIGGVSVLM
Outline: as §1

OR4B1 (Homo sapiens) = OR4B1 (Homo sapiens) (UniProt Q8NGF8)
Sequence of OR4B1 (Homo sapiens) (Q8NGF8 whole entry): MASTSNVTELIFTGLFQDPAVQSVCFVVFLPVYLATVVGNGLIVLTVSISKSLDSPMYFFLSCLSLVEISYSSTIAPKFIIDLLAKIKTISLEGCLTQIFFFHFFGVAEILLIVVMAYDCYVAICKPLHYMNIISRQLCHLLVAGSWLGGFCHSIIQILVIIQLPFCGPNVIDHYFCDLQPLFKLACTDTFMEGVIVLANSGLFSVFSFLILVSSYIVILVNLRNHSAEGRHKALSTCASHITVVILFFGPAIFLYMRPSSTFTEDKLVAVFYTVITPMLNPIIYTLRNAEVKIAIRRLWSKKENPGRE
Outline: as §1

OR4C11 (Homo sapiens) = OR4C11 (Homo sapiens) (UniProt Q6IEV9)
Sequence of OR4C11 (Homo sapiens) (Q6IEV9 whole entry): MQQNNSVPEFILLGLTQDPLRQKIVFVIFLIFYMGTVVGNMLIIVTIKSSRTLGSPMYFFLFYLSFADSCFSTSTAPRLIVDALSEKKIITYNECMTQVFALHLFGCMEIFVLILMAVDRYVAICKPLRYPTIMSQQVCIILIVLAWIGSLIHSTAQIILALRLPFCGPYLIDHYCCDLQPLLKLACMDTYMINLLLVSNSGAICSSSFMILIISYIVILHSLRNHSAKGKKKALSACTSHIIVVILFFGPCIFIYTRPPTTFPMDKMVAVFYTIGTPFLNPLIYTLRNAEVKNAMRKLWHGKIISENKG
Outline: as §1

OR4C12 (Homo sapiens) = OR4C12 (Homo sapiens) (UniProt Q96R67)
Sequence of OR4C12 (Homo sapiens) (Q96R67 whole entry): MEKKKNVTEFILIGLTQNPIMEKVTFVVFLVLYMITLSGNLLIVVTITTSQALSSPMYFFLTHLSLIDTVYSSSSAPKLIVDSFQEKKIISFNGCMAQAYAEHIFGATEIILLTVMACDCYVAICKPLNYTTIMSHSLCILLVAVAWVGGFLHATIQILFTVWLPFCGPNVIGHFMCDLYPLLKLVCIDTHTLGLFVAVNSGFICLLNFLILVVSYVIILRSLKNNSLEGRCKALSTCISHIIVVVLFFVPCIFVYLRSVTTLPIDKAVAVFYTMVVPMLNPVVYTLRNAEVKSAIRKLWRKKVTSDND
Outline: as §1

OR4C13 (Homo sapiens) = OR4C13 (Homo sapiens) (UniProt Q8NGP0)
Sequence of OR4C13 (Homo sapiens) (Q8NGP0 whole entry): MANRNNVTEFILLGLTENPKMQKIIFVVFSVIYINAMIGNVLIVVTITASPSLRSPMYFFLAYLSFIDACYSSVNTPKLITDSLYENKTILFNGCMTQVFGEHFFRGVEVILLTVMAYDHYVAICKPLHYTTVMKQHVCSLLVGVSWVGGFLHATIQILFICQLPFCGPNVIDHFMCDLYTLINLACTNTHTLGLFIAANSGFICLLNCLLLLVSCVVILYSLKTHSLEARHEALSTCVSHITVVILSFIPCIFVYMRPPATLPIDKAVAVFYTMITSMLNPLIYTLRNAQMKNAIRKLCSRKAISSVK
Outline: as §1

OR4C16 (Homo sapiens) = OR4C16 (Homo sapiens) (UniProt Q8NGL9)
Sequence of OR4C16 (Homo sapiens) (Q8NGL9 whole entry): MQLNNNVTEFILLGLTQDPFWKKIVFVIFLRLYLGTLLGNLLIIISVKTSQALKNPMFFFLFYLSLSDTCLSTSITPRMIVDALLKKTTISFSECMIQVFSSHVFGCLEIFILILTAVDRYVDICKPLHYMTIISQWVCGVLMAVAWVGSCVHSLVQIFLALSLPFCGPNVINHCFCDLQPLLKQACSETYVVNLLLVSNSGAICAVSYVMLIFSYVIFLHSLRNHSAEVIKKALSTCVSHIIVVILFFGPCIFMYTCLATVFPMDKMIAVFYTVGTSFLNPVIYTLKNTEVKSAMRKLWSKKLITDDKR
Outline: as §1

OR4C3 = tested on: OR4C3
Outline: as §1

OR4C45 (Homo sapiens) [1] = target: OR4C45 (Homo sapiens) (UniProt A6NMZ5)
Outline: as §1
Target sequence in this assay (A6NMZ5 whole entry): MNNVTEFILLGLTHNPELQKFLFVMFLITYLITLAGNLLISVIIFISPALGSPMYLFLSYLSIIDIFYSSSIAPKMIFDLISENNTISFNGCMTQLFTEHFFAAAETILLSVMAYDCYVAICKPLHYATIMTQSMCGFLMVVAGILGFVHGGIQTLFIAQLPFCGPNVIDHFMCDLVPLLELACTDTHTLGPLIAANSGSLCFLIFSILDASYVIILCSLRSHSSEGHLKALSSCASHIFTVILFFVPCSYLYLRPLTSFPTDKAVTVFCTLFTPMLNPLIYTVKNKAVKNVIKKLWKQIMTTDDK

OR4C46 (Homo sapiens) = OR4C46 (Homo sapiens) (UniProt A6NHA9)
Sequence of OR4C46 (Homo sapiens) (A6NHA9 whole entry): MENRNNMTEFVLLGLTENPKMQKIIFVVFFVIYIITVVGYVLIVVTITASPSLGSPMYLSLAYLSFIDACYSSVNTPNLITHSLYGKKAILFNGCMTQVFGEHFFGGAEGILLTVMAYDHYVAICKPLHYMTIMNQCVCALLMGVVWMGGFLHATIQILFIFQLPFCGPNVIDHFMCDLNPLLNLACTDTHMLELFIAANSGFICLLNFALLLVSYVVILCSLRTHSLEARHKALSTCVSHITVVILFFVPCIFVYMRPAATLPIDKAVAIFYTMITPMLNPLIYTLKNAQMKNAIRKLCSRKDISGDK
Outline: as §1

OR4C5 (Homo sapiens) = OR4C5 (Homo sapiens) (UniProt Q8NGB2)
Sequence of OR4C5 (Homo sapiens) (Q8NGB2 whole entry): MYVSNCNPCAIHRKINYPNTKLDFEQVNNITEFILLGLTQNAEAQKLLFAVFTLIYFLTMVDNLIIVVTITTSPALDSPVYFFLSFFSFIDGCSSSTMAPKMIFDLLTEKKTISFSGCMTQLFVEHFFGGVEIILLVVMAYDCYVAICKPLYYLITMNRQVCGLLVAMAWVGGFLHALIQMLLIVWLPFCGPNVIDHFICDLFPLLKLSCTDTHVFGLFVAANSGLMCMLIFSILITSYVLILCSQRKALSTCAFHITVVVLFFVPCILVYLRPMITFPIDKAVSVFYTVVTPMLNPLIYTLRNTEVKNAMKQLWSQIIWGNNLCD
Outline: as §1

OR4C6 (Homo sapiens) = OR4C6 (Homo sapiens) (UniProt Q8NH72)
Sequence of OR4C6 (Homo sapiens) (Q8NH72 whole entry): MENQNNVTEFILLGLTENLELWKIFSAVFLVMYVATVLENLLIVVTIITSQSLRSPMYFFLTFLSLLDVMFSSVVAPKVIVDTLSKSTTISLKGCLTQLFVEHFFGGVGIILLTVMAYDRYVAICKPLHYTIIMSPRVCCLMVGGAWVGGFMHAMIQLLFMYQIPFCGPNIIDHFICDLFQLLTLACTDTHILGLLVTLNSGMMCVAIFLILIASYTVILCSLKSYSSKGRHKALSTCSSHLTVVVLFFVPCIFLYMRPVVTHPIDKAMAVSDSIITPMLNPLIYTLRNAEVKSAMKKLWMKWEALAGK
Outline: as §1

OR4CB P8T = tested on: OR4CB P8T
Sequence of OR4CB P8T (as listed by the source): as the sequence (Q6IEV9 whole entry) above, with P8T counted along it
Outline: as §1

OR4CC = tested on: OR4CC
Outline: as §1

OR4A8 (Homo sapiens) = OR4A8 (Homo sapiens) (UniProt P0C604)
Sequence of OR4A8 (Homo sapiens) (P0C604 whole entry): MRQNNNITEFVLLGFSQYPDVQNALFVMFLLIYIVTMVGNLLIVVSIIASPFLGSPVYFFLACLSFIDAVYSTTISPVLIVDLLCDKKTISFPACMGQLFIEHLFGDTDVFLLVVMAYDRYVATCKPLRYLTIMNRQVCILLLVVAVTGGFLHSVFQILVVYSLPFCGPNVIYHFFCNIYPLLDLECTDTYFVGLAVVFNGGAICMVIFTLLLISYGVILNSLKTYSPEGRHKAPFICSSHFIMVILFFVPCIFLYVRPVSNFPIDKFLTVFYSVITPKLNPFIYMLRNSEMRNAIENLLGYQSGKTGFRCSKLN
Outline: as §1

OR4C15 (Homo sapiens) = OR4C15 (Homo sapiens) (UniProt Q8NGM1)
Outline: as §1

OR4C3 (Homo sapiens) = OR4C3 (Homo sapiens) (UniProt Q8NH37)
Sequence of OR4C3 (Homo sapiens) (Q8NH37 whole entry): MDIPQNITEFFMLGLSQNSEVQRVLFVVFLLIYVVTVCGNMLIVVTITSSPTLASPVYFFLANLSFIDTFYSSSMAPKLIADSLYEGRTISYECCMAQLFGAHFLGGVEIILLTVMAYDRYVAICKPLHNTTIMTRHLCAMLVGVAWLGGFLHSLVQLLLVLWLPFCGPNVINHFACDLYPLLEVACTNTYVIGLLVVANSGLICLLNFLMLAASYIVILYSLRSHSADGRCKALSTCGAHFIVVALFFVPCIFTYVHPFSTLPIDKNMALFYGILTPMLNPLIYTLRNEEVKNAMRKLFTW
Outline: as §1

OR4C45 (Homo sapiens) [2] = target: OR4C45 (Homo sapiens) (UniProt A6NMZ5); remark: listed apart in the source
Outline: as §1

Measured: odorant receptor agonist call

Sequence of OR4A15 (Homo sapiens) (Q8NGL6 whole entry): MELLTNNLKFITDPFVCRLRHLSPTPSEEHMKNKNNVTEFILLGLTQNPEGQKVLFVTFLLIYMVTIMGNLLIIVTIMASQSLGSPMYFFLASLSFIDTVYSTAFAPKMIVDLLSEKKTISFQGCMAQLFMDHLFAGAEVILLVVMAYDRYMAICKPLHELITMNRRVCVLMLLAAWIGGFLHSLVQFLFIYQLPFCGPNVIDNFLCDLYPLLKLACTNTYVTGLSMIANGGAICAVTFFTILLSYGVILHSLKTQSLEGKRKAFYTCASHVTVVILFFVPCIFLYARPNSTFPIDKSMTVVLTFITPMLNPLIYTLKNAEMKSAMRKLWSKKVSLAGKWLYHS

C=CCOC(=O)Cc1ccccc1
not listed: OR4A8 (Homo sapiens) | OR4C15 (Homo sapiens) | OR4C3 (Homo sapiens) | OR4C45 (Homo sapiens) [2]
inactive: all other assays above

Cc1c([N+](=O)[O-])c(C)c([N+](=O)[O-])c(C(C)(C)C)c1[N+](=O)[O-]
not listed: OR4C3 | OR4C45 (Homo sapiens) [1] | OR4CB P8T | OR4CC
inactive: all other assays above
